Among the data in ChEMBL document CHEMBL4725468, “Identification of 3,5-Dimethylisoxazole Derivatives as BRD4 Inhibitors for the Treatment of Colorectal Cancer” (ACS Med Chem Lett, 2020) are IC50 and Activity values, retold here.

pIC50: −log10 of the molar value.

One assay concerns the target Bromodomain-containing protein 4 (Homo sapiens, UniProt O60885). The assay is described as follows: Inhibition of BRD4 bromodomain1 (unknown origin) using peptide histone H4 (SGRGACKGGACKGLGAC-KGGAACKRHGSGSK-biotin) as substrate incubated for 15 mins followed by substrate addition measured after 1 hr by alphascreen assay.
Conditions: not given
For orientation: Bead proximity is the source of the signal in Alpha formats.
Usually pIC50 stands for the IC50 on a negative log10 scale, so that one unit is a factor of ten. In turn, `Cc1noc(C)c1-c1ccc2c(c1)C(c1ccccc1)N(CCCCCCN1C(=O)N(C)c3ccc(-c4c(C)noc4C)cc3C1c1ccccc1)C(=O)N2C` (centres undefined) had a negative logarithm of the IC50 (pIC50) of 7.38.
Same read-out and setting: in the case of `Cc1noc(C)c1-c1ccc2c(c1)C(c1ccccc1)N(CCCCN1C(=O)N(C)c3ccc(-c4c(C)noc4C)cc3C1c1ccccc1)C(=O)N2C` (centres undefined) it was 7.89.

The next assay concerns BXPC-3. The assay is described as follows: Antiproliferation activity against human BxPC3 cells assessed as reduction in cell viability at 2.5 uM incubated for 48 hrs by MTT assay relative to control. Format: functional.
Conditions: not given
The procedure, abridged:
(§1)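 Single-concentration screen at 2.5 μM against BxPc3 and Mia-capa2 pancreatic cancer cells. Read-out is percent growth inhibition.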
(In general: Tetrazolium assays rely on reduction of a dye to a coloured formazan, in cell work by metabolically active cells.)
Turning to `Cc1noc(C)c1-c1ccc2c(c1)C(c1ccccc1)N(CCCCCCN1C(=O)N(C)c3ccc(-c4c(C)noc4C)cc3C1c1ccccc1)C(=O)N2C` (centres undefined), the Activity is given as 44%.
The same measure, in the same setting: next, `Cc1noc(C)c1-c1ccc2c(c1)C(c1ccccc1)N(CCCCN1C(=O)N(C)c3ccc(-c4c(C)noc4C)cc3C1c1ccccc1)C(=O)N2C` (centres undefined): 46.4%.

The test system of another assay is MIA PaCa-2. The assay is described as follows: Antiproliferation activity against human MIAPaCa2 cells assessed as reduction in cell viability at 2.5 uM incubated for 48 hrs by MTT assay relative to control.
Conditions: not given
Format: functional. The method, boiled down: as §1
`Cc1noc(C)c1-c1ccc2c(c1)C(c1ccccc1)N(CCCCCCN1C(=O)N(C)c3ccc(-c4c(C)noc4C)cc3C1c1ccccc1)C(=O)N2C` (centres undefined): the Activity was found to be 70.9%.
Consider `Cc1noc(C)c1-c1ccc2c(c1)C(c1ccccc1)N(CCCCN1C(=O)N(C)c3ccc(-c4c(C)noc4C)cc3C1c1ccccc1)C(=O)N2C` (centres undefined), for which the Activity is listed as 68.2%.

For another assay, the system named is HCT-116. The assay is described as follows: Antiproliferation activity against human HCT116 cells assessed as reduction in cell viability at 2 uM incubated for 48 hrs by MTT assay relative to control. The class given is functional.
Conditions: not given
The method, boiled down:
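HCT116 colon cancer cells screened at a single 2.0 μM concentration. Read-out is percent growth inhibition.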
Take `Cc1noc(C)c1-c1ccc2c(c1)C(c1ccccc1)N(CCCCCCN1C(=O)N(C)c3ccc(-c4c(C)noc4C)cc3C1c1ccccc1)C(=O)N2C` (centres undefined): the Activity is reported as 59.7%.
Take `Cc1noc(C)c1-c1ccc2c(c1)C(c1ccccc1)N(CCCCN1C(=O)N(C)c3ccc(-c4c(C)noc4C)cc3C1c1ccccc1)C(=O)N2C` (centres undefined): the Activity was determined as 59.3%.

The subject of a further assay is HCT-116. The assay is described as follows: Antiproliferation activity against human HCT116 cells assessed as reduction in cell viability incubated for 48 hrs by MTT assay. Format: functional, cell-based. To be noted: HCT-116, 48 h. The method, boiled down:
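HCT116 cells treated across a concentration gradient. IC50 was taken from dose–response curves, reported as mean ± SD of at least three independent experiments.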
As to `Cc1noc(C)c1-c1ccc2c(c1)C(c1ccccc1)N(CCCCCCN1C(=O)N(C)c3ccc(-c4c(C)noc4C)cc3C1c1ccccc1)C(=O)N2C` (centres undefined), the pIC50 was 5.96.
